PfM18AAP inh: blocks P. falciparum M18 aspartyl aminopeptidase | recombinant PfM18AAP, H-Glu-NHMec fluorogenic cleavage | inhibition, % at 7.35 µM | actives 1.2% (n = 290,000) | AID 1822;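 active = inhibition above the campaign mean inhibition over all tested compounds plus 3 SD, cut at about 28% in these data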;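 note: 0% = plate median of test compound wells and 100% = 2 mM ZnCl2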
p97 inhibitor: inhibitors of human p97 ATPase; recombinant p97 ATPase, Kinase-Glo ATP luminescence, 3 h; inhibition, % at 8 µM; actives 0.42% (n = 220,000); in the data active = inhibition above about 15%;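 note: 0% = DMSO vehicle and 100% = wells lacking enzyme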
Target sequence (P55072 whole entry, looked up): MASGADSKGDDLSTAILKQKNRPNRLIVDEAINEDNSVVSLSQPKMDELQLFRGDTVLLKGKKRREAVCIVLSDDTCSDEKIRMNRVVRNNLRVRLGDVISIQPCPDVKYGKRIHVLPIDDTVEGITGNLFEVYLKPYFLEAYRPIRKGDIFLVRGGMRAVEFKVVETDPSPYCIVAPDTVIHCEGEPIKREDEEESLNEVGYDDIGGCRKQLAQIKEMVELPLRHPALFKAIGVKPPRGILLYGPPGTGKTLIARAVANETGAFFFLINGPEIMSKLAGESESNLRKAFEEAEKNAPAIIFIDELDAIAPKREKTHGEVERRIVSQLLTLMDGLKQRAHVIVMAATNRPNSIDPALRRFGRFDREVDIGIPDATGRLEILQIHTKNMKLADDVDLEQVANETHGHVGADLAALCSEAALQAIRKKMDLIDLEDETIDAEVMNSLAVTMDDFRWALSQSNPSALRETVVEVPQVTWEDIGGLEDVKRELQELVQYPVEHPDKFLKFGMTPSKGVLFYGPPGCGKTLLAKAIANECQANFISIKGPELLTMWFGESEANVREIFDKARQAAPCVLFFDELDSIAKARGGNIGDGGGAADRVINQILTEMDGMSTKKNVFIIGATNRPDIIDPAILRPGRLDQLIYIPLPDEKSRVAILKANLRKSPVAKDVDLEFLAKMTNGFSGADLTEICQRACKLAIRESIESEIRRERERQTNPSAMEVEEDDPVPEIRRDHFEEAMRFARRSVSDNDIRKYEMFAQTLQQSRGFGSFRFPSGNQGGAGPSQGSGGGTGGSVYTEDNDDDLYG
NS3 helicase inh: HCV NS3 helicase inhibition | NS3 helicase DNA unwinding, Cy5 molecular beacon fluorescence | inhibition, % at 10.9 µM | actives 0.56% (n = 290,000) | AID 1800;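 active = inhibition above the mean of all tested compounds plus 3 SD, set per campaign, cut at about 35% in these data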;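 note: 0% = DMSO wells and 100% = thioflavine S control wells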
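test system = hepatitis C virus NS3 helicase domain fragment enzyme | reagent = annealed dual-labelled DNA beacon duplex, ATP-started | times = 1 h at 25 °C | detection = Cy5 fluorescence, 0 and 60 min reads | read-out basis = percent inhibition from t60/t0 fluorescence ratio | control set = DMSO and thioflavine S | replication = one well per compound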
UPR CHOP act: apoptotic UPR (CHOP) activation | CHO-CHOP luciferase reporter, luminescence; percent of tunicamycin response over DMSO baseline | actives 0.34% (n = 330,000) | activation, % at 10 µM | AID 449763;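 active = at 10 µM dose, activation of 40% or more, normalized to positive control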;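 note: 100% = tunicamycin at 10 µg/mL and 0% = DMSO alone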
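Assay system: CHO-CHOP cells, stable luciferase reporter of PERK-eIF2a-CHOP signalling / Buffer or medium: F12 plus 10% serum / Compound dosing: one dose, 10 µM in 0.5% DMSO / Times: 6 h compound treatment, 37 °C / Technique: luciferase luminescence / Read-out: % reporter activation, DMSO baseline versus tunicamycin full activation / Benchmarks: tunicamycin and DMSO controls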
CHOP inh: CHOP inhibition in unfolded protein response | CHO-K1 CHOP-promoter luciferase, tunicamycin-induced, 15-18 h | actives 3.8% (n = 220,000) | AID 2732 | inhibition, % at 10 µM;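 active = compounds that reduced the stress-induced luciferase reporter signal by more than about 70% of percent inhibition, limit read from the data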;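 note: 0% = tunicamycin plus vehicle and 100% = wells without tunicamycin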
XBP1 UPR activ: adaptive UPR (XBP1) activation. CHO-XBP1 luciferase reporter, IRE1-XBP1 UPR activation, luminescence; percent of tunicamycin response, DMSO as zero. activation, % at 20 µM. actives 0.33% (n = 330,000). AID 463104;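 active = versus positive control, 20 µM dose yields 30% or more activation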;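 note: 100% = tunicamycin at 10 µg/mL and 0% = DMSO only wells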
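Signal: luciferase luminescence; Assay system: CHO-XBP1 luciferase reporter cells; Amount: one thousand reporter cells per well; Dosing: 20 µM single concentration, DMSO 1%; Benchmarks: high control tunicamycin 10 µg/mL final, low control DMSO vehicle only; Schedule: 6 h compound exposure at 37 °C, 5% CO2; Evaluation: percent activation relative to tunicamycin reference.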
p97 inh conf: confirmation of human p97 ATPase inhibitors. shares compounds with p97 inhibitor. recombinant p97 ATPase, Kinase-Glo ATP luminescence. inhibition, % at 8 µM. actives 44% (n = 760);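 active = percent inhibition of p97 ATPase above a set limit, the primary screen's mean plus 3 SD, cut at about 15% in these data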;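 note: 0% = DMSO wells and 100% = wells lacking p97 protein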
* = called active by the depositor; . = no result shown. This is a sample that favours compounds with a hit; in the whole collection about 4.5% have one here.

SMILES	PfM18AAP inh	p97 inhibitor	NS3 helicase inh	UPR CHOP act	CHOP inh	XBP1 UPR activ	p97 inh conf
COc1ccc(-n2c(NC(=O)c3ccco3)c(C#N)c3nc4ccccc4nc32)cc1	-8	32*	7	2	21	1	29*
COc1ccccc1S(=O)(=O)CC(O)COc1ccc(C#N)cc1 (configuration not stated)	-5	0	6	-1	0	1	.
COc1ccc2ccccc2c1/C=N/NC(=O)c1sc(N)c(C#N)c1C	18	18*	0	.	14	.	39*
O=C(NNC(=O)c1cc2cc(Br)ccc2oc1=O)c1ccc(O)cc1O	15	19*	0	-1	23	0	24*
CCCc1nc2c(=O)n(C)c(=O)nc-2n(C)n1	3	32*	-4	.	104*	.	29*
O=c1cc(CCl)[nH]c2nc3ccccc3n12	2	38*	-20	1	-15	-1	38*
NC(=O)c1sc2nc(N3CCOCC3)c3c(c2c1N)CCCC3	-34	2	8	0	4	0	.
CCOC(=O)c1c(C)[nH]c(C(=O)CSc2nnc(-c3ccncc3)n2CC)c1C	2	-1	2	-1	23	-3	.
CCNc1nc(NC(C)C)nc(N(C#N)Cc2ccccc2)n1	-10	-6	-21	-1	41	5	.
CC(=O)NCCNC(=O)C1CCCCN1S(=O)(=O)c1ccccc1 (configuration not stated)	-8	7	-1	-1	6	-3	.
Cc1cccc(C(=O)Nc2scc(-c3ccc(Br)cc3)c2C(=O)O)c1	.	.	.	4	.	-1	.
Cc1nn(CC(=O)OCC(=O)c2ccc(OC(F)F)cc2)c(C)c1[N+](=O)[O-]	.	.	.	2	.	-3	.
CC(=O)OCC(=O)C1=CCC2C3CCC4=CC(=O)C=CC4(C)C3(F)C(OC(C)=O)CC12C (configuration not stated)	-3	15*	-8	1	-43	-3	7
Cc1ccc(C)c(N(CC(=O)NC(C)(C)C)C(=O)CCC(=O)Nc2nccs2)c1	-4	.	-6	0	.	-5	.
CCOC(=O)/C=C1/SCC(=O)N1CC(=O)Nc1cccc(F)c1	.	.	.	0	.	0	.
COc1cc2c(cc1NC(=O)CSc1nnc(Cc3cccs3)n1C)oc1ccccc12	-7	22*	-22	1	21	7	17*
Cc1cccc(Nc2nc(-c3ccc(F)c(C)c3)cs2)n1	-9	.	-9	7	.	4	.
COC(=O)Cc1nc(Nc2ccccc2)sc1C	2	20*	-3	2	27	-2	5
CCc1ccc(-c2nc(CN3CCC(C(=O)N4CCN(c5ccccn5)CC4)CC3)c(C)o2)cc1	-5	2	-69	2	51	7	.
CS(=O)(=O)N(CC(=O)NCCc1ccccc1)c1cccc([N+](=O)[O-])c1	-3	18*	-9	0	16	-3	5
CSc1nsc(SCc2ccc(Cl)cc2)n1	5	26*	1	3	29	0	0
N#Cc1c(-c2cccs2)cc(-c2cccs2)[nH]c1=O	-2	16*	-1	-1	9	6	15*
Cc1cc2c(=O)n(C)c(SCC(=O)Nc3ccccc3C)nc2s1	.	.	.	0	.	-1	.
COc1ccccc1C(=O)NCC(=O)N/N=C/c1ccncc1	2	16*	5	-2	-4	2	1
NS(=O)(=O)c1ccc(N/N=C/c2ccc(O)c(O)c2O)c([N+](=O)[O-])c1	50*	48*	26	.	3	.	50*
CCN(CC)S(=O)(=O)c1cc(NC(=O)CSc2nc3c(cc2C#N)C(=O)CC(C)(C)C3)ccc1C	3	5	-1	3	16	2	.
Cc1ccc2nc(/C(C#N)=C\c3ccc([N+](=O)[O-])o3)[nH]c2c1	5	16*	11	-8	-15	-9	32*
COc1ccc([N+](=O)[O-])c(S(=O)(=O)c2ccccc2)n1	-43	15*	-11	-9	107*	-9	17*

High-throughput results deposited in PubChem by several laboratories.
